Assay results published in ChEMBL document CHEMBL1127600, “Mercaptoacyl amino acid inhibitors of atriopeptidase. 1. Structure-activity relationship studies of methionine and S-alkylcysteine derivatives” (J Med Chem, 1994).

How the values were obtained:
[1] = biological target: T1, Angiotensin-converting enzyme (Oryctolagus cuniculus, UniProt P12822); experiment: Tested in vitro for its inhibitory activity against angiotensin converting enzyme
T1 sequence (P12822 whole entry): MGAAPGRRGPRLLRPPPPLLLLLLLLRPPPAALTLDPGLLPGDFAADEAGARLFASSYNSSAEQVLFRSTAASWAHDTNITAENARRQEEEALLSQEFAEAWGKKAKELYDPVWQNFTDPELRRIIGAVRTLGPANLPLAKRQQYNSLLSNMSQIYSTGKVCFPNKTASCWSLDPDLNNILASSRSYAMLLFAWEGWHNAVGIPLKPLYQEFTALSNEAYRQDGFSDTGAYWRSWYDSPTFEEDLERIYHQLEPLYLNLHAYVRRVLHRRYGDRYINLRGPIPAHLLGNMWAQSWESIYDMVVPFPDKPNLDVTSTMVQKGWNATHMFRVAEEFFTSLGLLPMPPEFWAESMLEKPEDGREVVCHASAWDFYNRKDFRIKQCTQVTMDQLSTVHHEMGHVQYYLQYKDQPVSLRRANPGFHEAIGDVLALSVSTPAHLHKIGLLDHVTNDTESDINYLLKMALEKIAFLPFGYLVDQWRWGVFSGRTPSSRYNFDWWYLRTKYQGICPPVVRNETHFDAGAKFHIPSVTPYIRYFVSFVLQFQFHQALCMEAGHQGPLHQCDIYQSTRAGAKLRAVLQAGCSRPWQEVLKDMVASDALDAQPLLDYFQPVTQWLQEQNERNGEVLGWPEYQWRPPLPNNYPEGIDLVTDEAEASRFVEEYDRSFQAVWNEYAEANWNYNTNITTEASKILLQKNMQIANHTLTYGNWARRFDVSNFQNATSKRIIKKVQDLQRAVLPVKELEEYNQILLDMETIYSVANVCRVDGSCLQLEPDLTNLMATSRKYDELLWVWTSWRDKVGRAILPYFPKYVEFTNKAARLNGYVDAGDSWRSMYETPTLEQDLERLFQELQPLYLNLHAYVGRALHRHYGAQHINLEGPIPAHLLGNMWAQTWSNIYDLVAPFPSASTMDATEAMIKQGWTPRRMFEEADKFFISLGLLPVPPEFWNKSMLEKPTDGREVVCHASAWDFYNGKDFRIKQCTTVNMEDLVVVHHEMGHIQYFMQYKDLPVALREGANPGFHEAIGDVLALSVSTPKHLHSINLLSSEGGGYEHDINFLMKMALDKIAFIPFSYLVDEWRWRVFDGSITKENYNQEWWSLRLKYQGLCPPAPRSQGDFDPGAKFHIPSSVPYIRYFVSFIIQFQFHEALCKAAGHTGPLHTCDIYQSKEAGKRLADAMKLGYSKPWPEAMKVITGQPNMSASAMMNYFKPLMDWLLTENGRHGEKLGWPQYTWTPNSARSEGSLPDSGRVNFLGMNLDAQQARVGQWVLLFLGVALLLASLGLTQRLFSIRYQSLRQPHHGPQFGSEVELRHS

Neprilysin = biological target: T2, Neprilysin (Oryctolagus cuniculus, UniProt P08049); experiment: In vitro inhibitory activity against neutral endopeptidase (NEP)
T2 sequence (P08049 whole entry): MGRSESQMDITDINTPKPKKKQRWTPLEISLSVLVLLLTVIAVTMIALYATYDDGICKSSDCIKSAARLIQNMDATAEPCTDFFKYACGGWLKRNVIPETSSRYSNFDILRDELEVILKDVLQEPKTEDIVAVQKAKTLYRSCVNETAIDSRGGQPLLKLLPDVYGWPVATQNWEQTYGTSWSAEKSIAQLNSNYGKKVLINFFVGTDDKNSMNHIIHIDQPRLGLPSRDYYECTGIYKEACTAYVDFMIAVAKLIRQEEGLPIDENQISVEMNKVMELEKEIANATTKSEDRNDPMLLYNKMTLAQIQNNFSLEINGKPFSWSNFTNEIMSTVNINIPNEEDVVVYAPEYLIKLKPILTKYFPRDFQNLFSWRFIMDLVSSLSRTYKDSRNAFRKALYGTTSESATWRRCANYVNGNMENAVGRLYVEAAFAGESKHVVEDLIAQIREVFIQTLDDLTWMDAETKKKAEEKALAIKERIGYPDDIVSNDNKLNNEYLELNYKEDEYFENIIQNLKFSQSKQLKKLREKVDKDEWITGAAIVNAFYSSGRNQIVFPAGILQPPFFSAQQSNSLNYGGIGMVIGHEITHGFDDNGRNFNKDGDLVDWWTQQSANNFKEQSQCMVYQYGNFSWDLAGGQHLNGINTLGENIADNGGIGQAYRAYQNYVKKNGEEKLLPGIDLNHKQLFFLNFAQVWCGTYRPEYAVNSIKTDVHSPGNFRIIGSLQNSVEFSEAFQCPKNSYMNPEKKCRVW
In short: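 Purified rabbit kidney NEP (EC 24.11) was the enzyme source, with [³H]Leu-enkephalin as the substrate.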

Rattus norvegicus [2] = experiment: Tested for in vivo Antihypertensive activity in DOCA rat by giving peroral dose of 30 mg/kg; type: functional; settings: route oral
In short: (§1)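 Male Sprague-Dawley rats (100–150 g) had DOCA-Na hypertension induced and were used 17–21 days later if mean BP was >150 mmHg. Rats were not fasted. Mean BP was recorded after 90-min equilibration. Dosing was sc in TRIS buffer (2 mL/kg) or po in 0.4% aqueous methylcellulose (4 mL/kg). The maximum BP fall over 4 h versus vehicle controls was taken, averaged over four or more animals.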

Rattus norvegicus [3] = experiment: In vivo potentiation of ANF induced hypotension in rat, following subcutaneous dose of 30 mg/kg; type: functional
In short: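 Conscious male SHR (270–300 g) had caudal artery and jugular vein cannulae placed under ether. After at least 90 min of stabilization, ANF 103-125 or 99-126 was given as an iv bolus at a submaximal dose. 60–90 min later, drug or vehicle (0.2% aqueous methylcellulose with 20% Tris-HCl) was given sc. ANF was repeated 15 min after dosing, and the response was compared with vehicle controls. Values are means of four or more animals.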

Rattus norvegicus [4] = experiment: Tested for in vivo Antihypertensive activity in DOCA rat by giving subcutaneous dose of 30 mg/kg; type: functional; in short: as §1
Rattus norvegicus [5] = experiment: Tested for in vivo Antihypertensive activity in DOCA rat by giving peroral dose of 10 mg/kg; type: functional; settings: route oral; in short: as §1

| SMILES | IC50 [1] [nM] | IC50 (Neprilysin) [nM] | Delta blood pressure (Rattus norvegicus [2]) [mmHg] | Delta blood pressure (Rattus norvegicus [3]) [mmHg] | Delta blood pressure (Rattus norvegicus [4]) [mmHg] | Delta blood pressure (Rattus norvegicus [5]) [mmHg] | Delta blood pressure (Rattus norvegicus [3]; 30 mg/kg) [mmHg] |
| --- | --- | --- | --- | --- | --- | --- | --- |
| CCSCC[C@@H](NC(=O)[C@H](CS)Cc1ccccc1)C(=O)O | > 1000 | 31 | 0 | 30 | – | – | – |
| CSCC[C@@H](NC(=O)[C@@H](CSC(C)=O)Cc1ccccc1)C(=O)O | – | – | – | – | 48 | – | – |
| O=C(N[C@H](CSCCc1ccccc1)C(=O)O)[C@@H](CS)Cc1ccccc1 | 80 | 110 | 0 | 37 | – | – | – |
| CSCC[C@@H](NC(=O)C1(CS)CCCC1)C(=O)O | 700 | 3.5 | – | – | 24 | – | – |
| CSCC[C@@H](NC(=O)[C@H](CS)Cc1ccccc1)C(=O)O | > 1000 | 3.5 | – | 50 | – | 30 | – |
| O=C(N[C@H](CSCc1ccccc1)C(=O)O)[C@@H](CS)Cc1ccc(Cl)cc1 | 44 | 3 | 20 | 19 | – | – | – |
| CSCC[C@@H](NC(=O)[C@@H](CSC(=O)c1ccccc1)Cc1ccccc1)C(N)=O | – | – | – | – | 0 | – | – |
| CSCC[C@@H](NC(=O)[C@H](CS)Cc1ccccc1)C(N)=O | > 1000 | 94 | – | – | – | – | – |
| COC(=O)[C@@H](CCSC)NC(=O)[C@H](CSC(C)=O)Cc1ccccc1 | – | – | – | 45 | – | 14 | – |
| CC(C)(C)SC[C@@H](NC(=O)[C@H](CS)Cc1ccccc1)C(=O)O | 640 | 231 | – | 0 | – | – | – |
| CCSC[C@@H](NC(=O)C(CS)Cc1ccccc1)C(=O)O (stereo partly specified) | 45 | 6.5 | – | 25 | – | – | – |
| CCSCC[C@@H](NC(=O)[C@@H](CS)Cc1ccccc1)C(=O)O | 215 | 5 | – | 20 | – | – | – |
| Cc1ccc(CSC[C@@H](NC(=O)[C@H](CS)Cc2cccc3ccccc23)C(=O)O)cc1 | 90 | 39 | – | 0 | – | – | – |
| O=C(N[C@H](CSC(c1ccccc1)(c1ccccc1)c1ccccc1)C(=O)O)C(CS)Cc1ccccc1 (stereo partly specified) | > 1000 | 274 | – | 0 | – | – | – |
| CCOC(=O)[C@@H](CCSC)NC(=O)C1(CSC(C)=O)CCCC1 | – | – | – | – | – | 27 | – |
| O=C(N[C@H](CSCCc1ccccc1)C(=O)O)[C@H](CS)Cc1ccccc1 | > 1000 | 133 | 38 | 23 | – | – | – |
| CSCC[C@@H](NC(=O)C(CSC(C)=O)Cc1ccccc1)C(=O)N1CCCC1 (stereo partly specified) | – | – | – | 29 | – | 24 | – |
| O=C(N[C@@H](CSCc1ccccc1)C(=O)O)[C@@H](CS)Cc1ccccc1 | 115 | 19 | – | 11 | – | – | – |
| CCCC(CS)C(=O)N[C@H](CSCC)C(=O)O (stereo partly specified) | 1000 | > 300 | – | – | – | – | – |
| O=C(N[C@H](CSCc1ccccc1)C(=O)O)C(CS)Cc1ccccc1 (single isomer, unassigned) | 1250 | 14 | 18 | – | – | – | 19 |
